Source: PubChem BioAssay
In the library only some 2.9% were active in any assay of this set; here they are far more common.
Vif inh: HIV Vif self-association inhibitors, primary screen, imaging, HEK293T, single point | HEK293T cells, Vif self-association by quenched fluorescence, 24 h | 0.35% of 340,000 active | inhibition, % at 7.49 µM; in the data active = inhibition above about 50%, passing the limit was not always enough
Cneo AK release: Cryptococcus neoformans cell lysis inducers, primary screen, AK release luminescence, single concentration; C. neoformans lysis, adenylate kinase release luminescence, 4 h; normalised: neutral wells 0, clomiphene wells 100; lysis activity, % at 15 µM; 0.2% of 360,000 active; AID 651654, 2012;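 active = mean lysis activity across replicates of at least 80%, whatever share of replicates individually reach that level; inactive = mean lysis activity below 80%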
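Test system: log-phase Cryptococcus neoformans yeast cells. Input: 5 × 10^6 yeast cells/mL. Medium: fresh YPD growth medium. Doses: single dose. Incubation: static 4 h at 37 °C with compound, 1 h detection. Measured by: luminescent adenylate kinase detection reagent. Read-out: signal increase indicating cell lysis. Benchmarks: Clomiphene.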
PglD DTNB: C. jejuni PglD acetyltransferase inhibitors, primary screen, biochemical, DTNB colorimetric, single point; UDP-N-acetylbacillosamine N-acetyltransferase PglD (Campylobacter jejuni); purified PglD enzyme, DTNB colorimetric CoA detection; inhibition, % at 12.5 µM; 0.098% of 360,000 active; in the data active = inhibition above about 16%, passing the limit was not always enough
PGC1a acetyl inh: inhibitors of PGC1a acetylation signal, primary screen, cell-based, U2OS, AlphaScreen, inhibitor mode | AID 651687, 2012 | inhibition, % at 15.6 µM | 0.17% of 350,000 active | AlphaScreen anti-acetyl-lysine; with virally co-expressed GCN5 acetyltransferase;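 active = every replicate shows inhibition of at least 40%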;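 also: 0% = neutral control wells and 100% = positive control wells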
Ecoli rRNA inh: reduced GFP signal of wild-type E. coli, primary screen, bacterial rRNA inhibitor project, GFP/RFP fluorescence, OD600, single point; 1.6% of 350,000 active; GFP signal change (wild-type ribosome), % (test concentration not listed); E. coli WT GFP vs humanized-ribosome RFP mutants, 24 h; stronger effect = lower value; DMSO median 0, no signal -100;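 active = significant combined selectivity score with lowered wild-type GFP, culture density cut under 30%, mutant RFP and density less affected; inactive = any of these conditions unmet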
FGF22 binding: binders of human FGF22 protein, primary screen, FGF22 synaptogenesis inhibitor project, biophysical, thermal shift, single point; recombinant FGF22 thermal shift, SYPRO orange fluorescence; percent of sucrose octasulfate shift, DMSO zero; AID 651658, 2012; activity (Tm shift, normalised), % at 9.99 µM; 1.5% of 340,000 active; Fibroblast growth factor 22 (Homo sapiens), Q9HCT0;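 active = mean Tm shift, scaled 0 neutral to 100 positive control, at about 1.3% or above, every replicate too, limit read from the data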
Target sequence (Q9HCT0 whole entry, looked up): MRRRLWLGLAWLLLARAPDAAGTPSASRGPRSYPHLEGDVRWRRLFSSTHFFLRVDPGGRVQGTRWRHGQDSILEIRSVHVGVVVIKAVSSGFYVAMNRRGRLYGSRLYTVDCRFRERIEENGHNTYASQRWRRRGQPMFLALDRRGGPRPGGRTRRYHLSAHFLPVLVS
* marks the source's active call; other numbers are inactive results.

What do the screens show for `O=C(CSCc1ccccc1)NCCCN1CCOCC1`?
Vif inh: -3.1; Cneo AK release: -7.0; PglD DTNB: -5.2; Ecoli rRNA inh: 20.5; FGF22 binding: 44.2*

How did COCC(=O)N1C[C@H](C)[C@@H](OC)CN(C)C(=O)c2ccc(NC(=O)NC(C)C)cc2OC[C@@H]1C do in these assays?
PGC1a acetyl inh: 6.3; Ecoli rRNA inh: 3.1; FGF22 binding: 0.2

What do the screens show for `CO[C@@H]1CN(C)C(=O)c2cc(NC(C)=O)ccc2OC[C@@H](C)N(C(=O)c2ccccc2F)C[C@H]1C`?
Cneo AK release: -1.1; PglD DTNB: -4.1; PGC1a acetyl inh: -2.4; Ecoli rRNA inh: 0.1; FGF22 binding: 0.1

Results for CC(NC(=O)CSc1nc2c(c(C(F)(F)F)n1)CCc1ccccc1-2)c1ccccc1 (stereo not drawn) ?
Vif inh: 63.0*; Cneo AK release: 1.9; PglD DTNB: -0.7; Ecoli rRNA inh: 4.6

What do the screens show for `COc1ccc(CNC(=O)C[C@@H]2C=C[C@@H](NS(=O)(=O)c3cccc(OC)c3)[C@H](CO)O2)cc1`?
Cneo AK release: -2.9; PglD DTNB: 8.9; PGC1a acetyl inh: -1.2; Ecoli rRNA inh: -1.8; FGF22 binding: 0.1

How did N=C1/C(=C/c2ccco2)C(=O)N=C2SC(CC(=O)N3CCCC3)=NN12 do in these assays?
Vif inh: -5.0; Cneo AK release: 0.1; PglD DTNB: 1.1; PGC1a acetyl inh: 3.7; Ecoli rRNA inh: 0.7; FGF22 binding: -0.1

How did Nc1ccc2nc(SCc3cccc(F)c3)sc2c1 do in these assays?
Vif inh: 8.8; Cneo AK release: -2.0; PglD DTNB: -6.0; PGC1a acetyl inh: -8.4; Ecoli rRNA inh: -31.2*; FGF22 binding: -0.3

Results for CCCNC(=O)[C@@H]1[C@@H](CO)[C@@H]2Cn3c(ccc(-c4ccccc4F)c3=O)[C@@H]2N1C(=O)CC ?
Cneo AK release: 5.5; PglD DTNB: 2.5; Ecoli rRNA inh: 2.2; FGF22 binding: 0.0

Results for O=C(Cn1cnc2ccccc21)N/N=C/c1ccccc1 ?
Vif inh: -5.9; Ecoli rRNA inh: -3.4; FGF22 binding: 43.5*

How did Cc1cccc(C)c1OCC(=O)Nn1c(=O)[nH]c2ccccc2c1=O do in these assays?
Vif inh: -1.4; FGF22 binding: 43.1*

How did O=C(Nc1ccncc1)c1ccc(-c2ccccc2)cc1 do in these assays?
Vif inh: -21.5; Ecoli rRNA inh: -0.8; FGF22 binding: 44.8*

What do the screens show for `COc1ccc(S(=O)(=O)Nc2ccc3c(c2)C(=O)N([C@H](C)CO)C[C@H](C)[C@H](CN(C)S(=O)(=O)c2ccc(Cl)cc2)OCCCC[C@@H](C)O3)cc1`?
Cneo AK release: -9.9; PglD DTNB: 0.1; PGC1a acetyl inh: 6.3; Ecoli rRNA inh: 4.1; FGF22 binding: -0.1

Results for CC(=O)N(C)C[C@H]1Oc2ncc(-c3ccccc3C)cc2C(=O)N([C@@H](C)CO)C[C@H]1C ?
Cneo AK release: 2.5; PglD DTNB: 1.9; PGC1a acetyl inh: 4.4; Ecoli rRNA inh: -0.9; FGF22 binding: 0.0

What do the screens show for `COc1ccc(S(=O)(=O)N2CCN(C(=O)COc3ccccc3)CC2)cc1`?
Vif inh: -13.4; Ecoli rRNA inh: 14.5; FGF22 binding: 43.2*

Results for Cc1ccc(-n2cccc2C(=S)N=P(N(C)C)(N(C)C)N(C)C)cc1 ?
Vif inh: -2.8; Cneo AK release: 1.2; PglD DTNB: 0.3; PGC1a acetyl inh: 84.8*

What do the screens show for `Cc1ccc(S(=O)(=O)N(C)C[C@H]2OCCCC[C@H](C)Oc3ccc(NS(=O)(=O)c4ccc(Cl)cc4)cc3C(=O)N([C@H](C)CO)C[C@H]2C)cc1`?
Cneo AK release: 0.3; PglD DTNB: -1.2; PGC1a acetyl inh: -8.0; Ecoli rRNA inh: -0.2; FGF22 binding: -0.1

What do the screens show for `CN1C(=O)c2cc(NC(=O)C3CCOCC3)ccc2OC[C@H]2O[C@@H](CC(=O)NCC3CC3)CC[C@H]21`?
Cneo AK release: -2.4; PglD DTNB: 3.6; PGC1a acetyl inh: 2.7; Ecoli rRNA inh: 5.7; FGF22 binding: 0.1

What do the screens show for `COc1cc(OC)cc(C(=O)NCC(=O)OCC(=O)Nc2cc(S(C)(=O)=O)ccc2Cl)c1`?
Vif inh: -4.8; Cneo AK release: 3.8; PglD DTNB: -4.4; PGC1a acetyl inh: 18.0; Ecoli rRNA inh: 2.2; FGF22 binding: 0.0

How did C[C@@H]1CN([C@H](C)CO)S(=O)(=O)c2ccc(-c3cccc(F)c3)cc2O[C@@H]1CN(C)CC1CC1 do in these assays?
Cneo AK release: 4.8; PglD DTNB: 1.5; PGC1a acetyl inh: 2.4; Ecoli rRNA inh: 2.4; FGF22 binding: 0.0

Results for C[C@H](CO)N1C[C@H](C)[C@H](CN(C)Cc2ccc(C(=O)O)cc2)Oc2ccc(NC(=O)CCN3CCOCC3)cc2C1=O ?
Cneo AK release: 1.4; PglD DTNB: 9.3; PGC1a acetyl inh: 6.7; Ecoli rRNA inh: -0.3; FGF22 binding: -0.1

What do the screens show for `Cc1nc(NCC2CCCO2)c2nnn(Cc3ccccc3Cl)c2n1` (stereo not drawn)?
Vif inh: 1.0; Cneo AK release: -2.4; PglD DTNB: 2.7; PGC1a acetyl inh: 14.6; Ecoli rRNA inh: 13.1; FGF22 binding: 0.1

Results for CCC(=O)Nc1ccc2c(c1)C(=O)N(C)C[C@@H](OC)[C@@H](C)CN[C@H](C)CO2 ?
Cneo AK release: -4.3; PglD DTNB: -5.2; PGC1a acetyl inh: 8.4; Ecoli rRNA inh: 0.8; FGF22 binding: 0.0

What do the screens show for `CCOC(=O)c1c(NC(=O)Cn2ccsc2=N)sc(C)c1C`?
Vif inh: -16.1; PGC1a acetyl inh: -5.8; Ecoli rRNA inh: 4.2; FGF22 binding: 43.2*

Results for O=C(Nc1ccno1)Nc1ccc(Cl)cc1Cl ?
Vif inh: -5.4; PGC1a acetyl inh: 5.2; Ecoli rRNA inh: -30.3*; FGF22 binding: 0.2

How did O=C(/C=C/c1ccccc1)NCC(=O)N/N=C/c1ccccc1[N+](=O)[O-] do in these assays?
Vif inh: -2.4; FGF22 binding: 43.5*

How did Cc1cccc(C(=O)NNC(=O)c2ccco2)c1 do in these assays?
Vif inh: 2.8; Ecoli rRNA inh: 11.5; FGF22 binding: 43.0*

Results for CC(C)Cc1nn2c(N)c(/C=C3\C=Nc4ccccc43)c(=O)nc2s1 ?
Vif inh: 0.9; PGC1a acetyl inh: 5.3; Ecoli rRNA inh: 1.2; FGF22 binding: 1.5*
